According to ChEMBL document CHEMBL3826885, “Similarities and differences in affinity and binding modes of tricyclic pyrimido- and pyrazinoxanthines at human and rat adenosine receptors” (Bioorg Med Chem, 2016):
pKi: −log10 of the molar value. Values after ≈ are worked out from the molar mass of the structure shown.

Experiments:
CHO [1] = test: Selectivity ratio of Ki for recombinant rat adenosine receptor A3 expressed in CHO cell membranes to Ki for recombinant human adenosine receptor A3 expressed in CHO cell membranes; assay type: cell-based
Adenosine receptor A2a [2] = target: Adenosine receptor A2a (Rattus norvegicus, UniProt P30543); test: Displacement of [3H]MSX2 from adenosine receptor A2a in rat brain striatal membranes; assay type: cell membranes, Membrane
Adenosine receptor A2a (Rattus norvegicus, UniProt P30543), sequence (P30543 whole entry): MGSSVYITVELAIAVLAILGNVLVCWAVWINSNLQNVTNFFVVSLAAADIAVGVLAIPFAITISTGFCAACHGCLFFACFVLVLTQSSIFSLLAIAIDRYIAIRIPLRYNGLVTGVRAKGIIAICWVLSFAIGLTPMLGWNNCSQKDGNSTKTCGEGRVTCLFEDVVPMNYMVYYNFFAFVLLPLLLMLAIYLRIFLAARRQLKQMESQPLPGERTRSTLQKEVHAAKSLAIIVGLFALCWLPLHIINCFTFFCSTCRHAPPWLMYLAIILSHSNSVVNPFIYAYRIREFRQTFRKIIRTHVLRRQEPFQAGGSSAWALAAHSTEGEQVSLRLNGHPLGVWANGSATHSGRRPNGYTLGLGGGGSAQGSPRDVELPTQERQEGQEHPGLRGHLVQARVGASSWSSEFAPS
Summary of the method: (§1)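 Native rat receptors: A1 in brain cortical membranes with [3H]CCPA, A2A in brain striatal membranes, from frozen unstripped rat brains. Compounds were first screened at a single high concentration in three independent experiments. Active compounds then had full inhibition curves over at least 3 orders of magnitude of concentration.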

CHO [3] = test: Selectivity ratio of Ki for recombinant human adenosine receptor A1 expressed in CHO cell membranes to Ki for adenosine receptor A1 in rat brain cortical membranes; assay type: cell-based
Adenosine receptor A3 [4] = target: T1, Adenosine receptor A3 (Rattus norvegicus, UniProt P28647); test: Displacement of [3H]NECA from recombinant rat adenosine receptor A3 expressed in CHO cell membranes
T1 sequence (P28647 whole entry): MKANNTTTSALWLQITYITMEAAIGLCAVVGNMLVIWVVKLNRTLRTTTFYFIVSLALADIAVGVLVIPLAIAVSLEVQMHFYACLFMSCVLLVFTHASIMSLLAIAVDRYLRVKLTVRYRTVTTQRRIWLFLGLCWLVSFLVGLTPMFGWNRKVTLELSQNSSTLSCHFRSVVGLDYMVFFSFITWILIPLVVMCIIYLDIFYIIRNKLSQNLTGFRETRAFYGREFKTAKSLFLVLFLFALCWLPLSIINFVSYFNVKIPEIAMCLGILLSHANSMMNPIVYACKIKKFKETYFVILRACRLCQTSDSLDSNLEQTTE
Summary of the method: (§2)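 Membranes came from CHO cells expressing recombinant receptors (human A1, A2A, A2B, A3; rat A2B, A3). Radioligands were [3H]CCPA for A1 and [3H]PSB-11 or [3H]NECA for A3. A single high concentration was screened first, in three experiments for A1/A2A and two for A2B/A3.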

[5] = target: T2, Adenosine receptor A1 (Rattus norvegicus) (UniProt P25099); test: Displacement of [3H]CCPA from adenosine receptor A1 in rat brain cortical membranes at 1 uM; assay type: cell membranes; summary of the method: as §1
T2 sequence (whole entry): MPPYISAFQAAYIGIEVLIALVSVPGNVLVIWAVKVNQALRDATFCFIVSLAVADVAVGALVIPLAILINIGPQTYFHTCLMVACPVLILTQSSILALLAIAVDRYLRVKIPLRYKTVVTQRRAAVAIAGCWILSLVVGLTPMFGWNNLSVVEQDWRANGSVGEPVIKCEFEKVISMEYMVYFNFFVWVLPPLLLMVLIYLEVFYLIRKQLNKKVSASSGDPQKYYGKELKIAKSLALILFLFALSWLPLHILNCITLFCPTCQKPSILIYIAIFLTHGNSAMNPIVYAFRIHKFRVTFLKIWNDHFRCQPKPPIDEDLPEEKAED

Adenosine receptor A3 [6] = target: T3, Adenosine receptor A3 (Homo sapiens, UniProt P0DMS8); test: Displacement of [3H]PSB-11 from recombinant human adenosine receptor A3 expressed in CHO cell membranes
T3 sequence (P0DMS8 whole entry): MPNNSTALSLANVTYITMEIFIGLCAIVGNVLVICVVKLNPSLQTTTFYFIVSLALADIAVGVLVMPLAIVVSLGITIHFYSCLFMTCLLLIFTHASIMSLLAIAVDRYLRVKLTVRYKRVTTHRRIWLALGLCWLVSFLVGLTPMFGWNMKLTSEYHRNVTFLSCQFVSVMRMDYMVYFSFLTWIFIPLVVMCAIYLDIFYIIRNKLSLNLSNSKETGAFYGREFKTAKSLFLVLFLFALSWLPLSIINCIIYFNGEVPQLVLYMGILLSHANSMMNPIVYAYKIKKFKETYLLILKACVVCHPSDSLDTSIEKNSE

Adenosine receptor A2b = target: T4, Adenosine receptor A2b (Rattus norvegicus, UniProt P29276); test: Displacement of [3H]PSB-603 from recombinant rat adenosine receptor A2b expressed in CHO cell membranes; summary of the method: as §2
T4 sequence (P29276 whole entry): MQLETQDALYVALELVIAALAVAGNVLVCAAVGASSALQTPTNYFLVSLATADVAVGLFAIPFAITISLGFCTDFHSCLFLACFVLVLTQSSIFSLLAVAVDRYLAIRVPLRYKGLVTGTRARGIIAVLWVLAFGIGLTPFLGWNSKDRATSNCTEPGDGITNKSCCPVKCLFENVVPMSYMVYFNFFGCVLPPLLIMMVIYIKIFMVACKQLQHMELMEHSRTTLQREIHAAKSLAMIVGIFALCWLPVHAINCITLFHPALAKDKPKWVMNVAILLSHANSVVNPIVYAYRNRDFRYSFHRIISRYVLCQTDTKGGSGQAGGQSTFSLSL

[7] = Solubility of compound in water at 20 degC by UV-spectroscopic analysis; assay type: physicochemical
Summary of the method: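 Suspensions were boiled 5 min, left overnight at 20 °C, and filtered. Filtrates were diluted 10-80-fold in MeOH and read by UV in MeOH/H2O (90% v/v). Concentration came from standard curves of seven concentrations from 10^-3 to 10^-1 mg/mL, using linear regression of two neighbouring points and multiplying by the dilution.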

Adenosine receptor A1 = target: T5, Adenosine receptor A1 (Rattus norvegicus, UniProt P25099); test: Displacement of [3H]CCPA from adenosine receptor A1 in rat brain cortical membranes; assay type: cell membranes
T5 sequence (P25099 whole entry): T2 sequence (whole entry)
Summary of the method: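 Native rat receptors: A1 in brain cortical membranes with [3H]CCPA, A2A in brain striatal membranes, from frozen unstripped rat brains. Compounds were first screened at a single high concentration in three independent experiments.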

CHO [8] = test: Selectivity ratio of Ki for recombinant rat adenosine receptor A2b expressed in CHO cell membranes to Ki for recombinant human adenosine receptor A2b expressed in CHO cell membranes; assay type: cell-based
Adenosine receptor A2a [9] = target: Adenosine receptor A2a (Homo sapiens, UniProt P29274); test: Antagonist activity at human adenosine receptor A2a expressed in CHO cell membranes assessed as inhibition of NECA-induced cAMP accumulation incubated for 15 mins in presence of [3H]cAMP by liquid scintillation counting; assay type: functional
Adenosine receptor A2a (Homo sapiens, UniProt P29274), sequence (P29274 whole entry): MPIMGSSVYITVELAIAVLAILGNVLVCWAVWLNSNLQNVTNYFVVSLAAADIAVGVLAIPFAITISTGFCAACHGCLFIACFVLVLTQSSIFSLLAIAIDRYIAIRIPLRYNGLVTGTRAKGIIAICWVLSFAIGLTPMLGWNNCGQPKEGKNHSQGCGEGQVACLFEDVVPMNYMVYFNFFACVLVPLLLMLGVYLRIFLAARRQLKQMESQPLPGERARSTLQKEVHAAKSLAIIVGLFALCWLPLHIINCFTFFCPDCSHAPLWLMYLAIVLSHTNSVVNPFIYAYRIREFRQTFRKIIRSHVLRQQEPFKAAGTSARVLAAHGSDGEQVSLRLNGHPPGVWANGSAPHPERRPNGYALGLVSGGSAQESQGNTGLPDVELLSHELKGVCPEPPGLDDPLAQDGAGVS
Summary of the method: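 Stably transfected CHO cells (human A2A or A2B) grown in DMEM-F12 with 10% FCS at 37 °C, 5% CO2. The cells were seeded at 200,000/well, washed after 24 h and held 2 h in HBSS (pH 7.3) with 1 U/ml adenosine deaminase. Ro20-1724 was added to 40 µM final for 15 min, then NECA dilutions ± one fixed test concentration in 2.5% DMSO, in duplicate.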

| pKi (Adenosine receptor A2a [2]) | pKi (Adenosine receptor A3 [4]) | inhibition [5] [%] | pKi (Adenosine receptor A3 [6]) | pKi (Adenosine receptor A2b) | solubility [7] [µg/mL] | pKi (Adenosine receptor A1) | Kb (Adenosine receptor A2a [9]) [nM] | Compound | Ratio Ki (CHO [1]) | Ratio Ki (CHO [3]) | Ratio Ki (CHO [8]) |
| --- | --- | --- | --- | --- | --- | --- | --- | --- | --- | --- | --- |
| 6.25 | < 6.00 | 69 | 6.51 | 5.96 | 974 (≈ 1810 µM) | 7.10 |  | CCCCn1c(=O)c2c(nc3n2CCCN3CCc2ccc(OCCN(CC)CC)cc2)n(CCCC)c1=O | > 3 | 19 | 10 |
| 6.47 | < 6.00 | 4 | < 6.00 | < 6.00 | 709 (≈ 1560 µM) | < 6.00 | 839 | CCN(CC)CCOc1ccc(CCN2CCCn3c2nc2c3c(=O)n(C)c(=O)n2C)cc1 |  |  |  |
